Screening data: PubChem, Broad Institute
CAL PDZ FP-1 = untagged CAL PDZ binding inhibitors, primary screen, biochemical, fluorescence polarization, HTS; purified CAL PDZ, TMR-peptide fluorescence polarization, 1 h; Golgi-associated PDZ and coiled-coil motif-containing protein (Homo sapiens), Q9HD26; 300,000 compounds, 0.92% hits; inhibition, % at 24.9 µM; AID 602252, 2012;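 active = mean inhibition of at least 30% with at least half of replicates also reaching 30%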;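 also: 0% = DMSO neutral control and 100% = excess unlabeled competitor peptide PRC23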
ERp5 inh = inhibitors of ERp5-driven insulin aggregation, primary screen, biochemical, turbidity, absorbance 650 nm, single point; inhibition, % at 9.99 µM; 90 min; Protein disulfide-isomerase A6 (Homo sapiens), Q15084; 350,000 compounds, 0.05% hits;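 active = mean replicate inhibition above about 25%, with every replicate also reaching it, limit read from the data, passing the limit was not always enough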
Target sequence (Q15084 whole entry, looked up): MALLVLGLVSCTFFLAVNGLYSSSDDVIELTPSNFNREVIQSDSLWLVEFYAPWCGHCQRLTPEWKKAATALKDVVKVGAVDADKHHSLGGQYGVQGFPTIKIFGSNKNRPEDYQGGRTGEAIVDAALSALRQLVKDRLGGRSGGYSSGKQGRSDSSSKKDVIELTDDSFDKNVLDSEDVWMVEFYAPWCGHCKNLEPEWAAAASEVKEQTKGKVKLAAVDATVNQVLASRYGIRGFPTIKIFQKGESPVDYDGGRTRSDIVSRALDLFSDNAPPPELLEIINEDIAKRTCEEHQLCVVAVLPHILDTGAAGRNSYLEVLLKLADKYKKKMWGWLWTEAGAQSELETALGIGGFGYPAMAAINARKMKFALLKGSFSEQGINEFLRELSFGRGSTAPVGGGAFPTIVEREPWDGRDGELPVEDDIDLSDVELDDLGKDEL
PDI turbidity = inhibitors of human PDI, primary screen, biochemical, turbidity, single point, plate reader; Protein disulfide-isomerase (Homo sapiens), P07237; PDI insulin aggregation turbidity, A650, 90 min; inhibition, % at 10 µM; 350,000 compounds, 0.052% hits; AID 588391, 2011;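 active = mean inhibition across replicates of 30% or more, whatever share of single replicates reach that level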
RAD54 branch = inhibitors of human RAD54 branch migration, primary screen, biochemical, fluorescence, single point. DNA repair and recombination protein RAD54-like (Homo sapiens), Q92698. RAD54 Holliday junction branch migration, FAM/BHQ fluorescence. inhibition, % at 10.4 µM. 360,000 compounds, 0.14% hits. AID 602329, 2012;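 active = mean normalized replicate activity at least 40 and at least half of replicates scoring 40 or more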;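 also: 0% = median of neutral control wells and 100% = median of positive control wells; inhibitors cause a drop in the FAM fluorescence signal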
CAL PDZ FP-2 = CAL PDZ peptide-binding inhibitors, primary screen, biochemical, fluorescence polarization, Cer-tagged CAL PDZ, HTS | Golgi-associated PDZ and coiled-coil motif-containing protein (Homo sapiens), Q9HD26 | purified CAL PDZ, TMR-peptide fluorescence polarization, 1 h | inhibition, % at 20 µM | 330,000 compounds, 0.02% hits | AID 504414, 2011;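 active = highest replicate inhibition of at least 40%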;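 also: plate controls were DMSO neutral control wells for no effect and unlabeled competitor peptide control wells for full effect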
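Assay system – tagged CAL PDZ protein CerCALP, purified · Timing – 1 h at RT · Compound – single point, 20 µM · Measured by – fluorescence polarization from S- and P-plane intensities, G-factor corrected · Evaluation – inhibition from polarization loss · Probe or stimulus – TMR reporter peptide T*-PRC34 · Buffer or medium – pH 7.4 phosphate-saline buffer, reducing agent, detergent, IgG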
RAD52 anneal inh = RAD52 DNA annealing inhibitors, primary screen, biochemical, FRET, single point, set 2 | DNA repair protein RAD52 homolog (Homo sapiens), P43351 | recombinant RAD52 DNA annealing, FRET fluorescence | inhibition, % at 18.7 µM | 360,000 compounds, 0.46% hits | AID 651710, 2012;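 active = every replicate showing at least 50% inhibition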
* marks the source's active call; other numbers are inactive results. Only some compounds are listed: those with a hit (about 1% of all), similar ones and a draw of the others.

How did Fc1cccc(-c2ccc(C3[C@H]4CNC[C@@H]3N4Cc3ccccc3F)cc2)c1 (some centres undefined) do in these assays?
ERp5 inh: -0.5; RAD52 anneal inh: 59.7*

Results for Cc1cc(C)c2c(=O)[nH]c(SCC(=O)Nc3ccccc3)nc2n1 ?
PDI turbidity: 1.9; RAD54 branch: -0.6; CAL PDZ FP-2: -0.3

What do the screens show for `COc1ccccc1NC(=O)CN1CCC(c2nc3ccccc3[nH]2)CC1`?
ERp5 inh: -15.2; PDI turbidity: -1.9; RAD54 branch: -0.9; CAL PDZ FP-2: -1.1; RAD52 anneal inh: -0.8

What do the screens show for `CC1C/C(=C\c2ccccc2[N+](=O)[O-])c2nc3ccccc3c(C(=O)O)c2C1` (centres undefined)?
CAL PDZ FP-1: 48.9*; ERp5 inh: 0.4; PDI turbidity: 2.4; RAD54 branch: -6.5; CAL PDZ FP-2: -0.9; RAD52 anneal inh: 5.8

Results for C[C@@H]1CN([C@@H](C)CO)C(=O)c2cccc(NC(=O)c3cnccn3)c2O[C@H]1CN(C)S(=O)(=O)c1ccc(F)cc1 ?
ERp5 inh: -2.8; RAD52 anneal inh: 0.7

What do the screens show for `O=C(NCC[C@@H]1CC[C@@H](NC(=O)c2cnccn2)[C@H](CO)O1)c1ccc2c(c1)OCO2`?
ERp5 inh: 4.1; RAD54 branch: 1.4; RAD52 anneal inh: -2.0

Results for COCC1CCN(C(=O)c2ccc3oc(CCCc4ccccc4)nc3c2)C1 (centres undefined) ?
CAL PDZ FP-1: -2.5; ERp5 inh: 3.2; PDI turbidity: -11.1; RAD54 branch: 5.1; CAL PDZ FP-2: active; RAD52 anneal inh: -7.8

How did C[C@@H]1CN([C@@H](C)CO)C(=O)c2cc(NC(=O)Nc3cccc4ccccc34)ccc2O[C@H]1CN(C)C(=O)Nc1ccccc1 do in these assays?
ERp5 inh: -7.9; RAD54 branch: 1.4; RAD52 anneal inh: -0.8

Results for COCC1CCN(C(=O)c2ccc3oc(C(C)C)nc3c2)C1 (centres undefined) ?
ERp5 inh: -4.3; PDI turbidity: -2.6; RAD54 branch: -2.9; RAD52 anneal inh: -11.9

What do the screens show for `CCCCNC(=S)N1CCN(C(c2ccccc2)c2ccccc2)CC1`?
CAL PDZ FP-1: 44.7*; ERp5 inh: 0.4; PDI turbidity: 1.4; CAL PDZ FP-2: -0.3; RAD52 anneal inh: -12.8

Results for COc1ccc(NC(=O)N2CCCCN3[C@@H](CO)[C@@H](c4ccc(C5=CCCC5)cc4)[C@@H]3C2)cc1 ?
ERp5 inh: -2.6; RAD54 branch: -13.2; RAD52 anneal inh: 53.8*

How did CC(C)(C)N(Cc1ccccc1)C(=O)COC(=O)c1ccc(S(=O)(=O)N2CCOCC2)cc1 do in these assays?
CAL PDZ FP-1: 39.1*; ERp5 inh: 0.4; PDI turbidity: 8.1; RAD54 branch: 2.7; CAL PDZ FP-2: -0.4; RAD52 anneal inh: -30.5

What do the screens show for `CC(C)OC(=O)N(C)C[C@H]1OCc2ccccc2-c2ccccc2C(=O)N([C@H](C)CO)C[C@H]1C`?
ERp5 inh: 7.7; RAD54 branch: -6.2; RAD52 anneal inh: -0.7

Results for COc1ccc2c3c(n(C)c2c1)[C@H](CO)N(C(=O)CN1CCOCC1)CC31CCN(C(=O)C2CC2)CC1 ?
RAD52 anneal inh: 19.3

Results for Cn1c(N)c(S(=O)(=O)N2CCCC2)c(=O)n(C)c1=O ?
CAL PDZ FP-1: 46.5*; ERp5 inh: 7.1; PDI turbidity: -1.8; RAD54 branch: 0.3; CAL PDZ FP-2: -0.7; RAD52 anneal inh: -21.4

Results for CCNC(=O)NC(=O)c1csc([N+](=O)[O-])c1 ?
CAL PDZ FP-1: 40.5*; ERp5 inh: -1.8; PDI turbidity: 1.9; CAL PDZ FP-2: -0.7; RAD52 anneal inh: -4.2

Results for COc1ccc(C(=O)COC(=O)c2ccc(NC(C)=O)cc2)cc1[N+](=O)[O-] ?
CAL PDZ FP-1: -4.4; PDI turbidity: -10.8; RAD54 branch: -6.0; CAL PDZ FP-2: -1.4
